Test system: HEK-293T
Assay: Multiplex assay against HEK293T
Type: toxicity, cell-based
Conditions: human
Summary of the method: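 On a CQ1 microscope at 37°C and 5% CO2, live cells were imaged after compound addition. They had been stained at seeding with Hoechst33342, BioTracker Green Microtubule Cytoskeleton Dye, MitoTracker Red and Annexin V Alexa Fluor 680. CellPathfinder machine-learning gating assigned cells to Hoechst high-intensity objects or normal cells, normal cells to healthy, pyknosed or fragmented nuclei, and pyknosed cells to mitotic or apoptotic. Tubulin, mitochondrial-mass and membrane-permeability phenotypes are per cents of healthy-nucleus cells.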

[1] = 12 h, 1 µM, compound concentration 1 uM, replicate 1
[2] = 12 h, 1 µM, compound concentration 1 uM, replicate 2
[3] = 12 h, 10 µM, compound concentration 10 uM, replicate 1
[4] = 12 h, 10 µM, compound concentration 10 uM, replicate 2
[5] = 24 h, 1 µM, compound concentration 1 uM, replicate 1
[6] = 24 h, 1 µM, compound concentration 1 uM, replicate 2
[7] = 24 h, 10 µM, compound concentration 10 uM, replicate 1
[8] = 24 h, 10 µM, compound concentration 10 uM, replicate 2
[9] = 48 h, 1 µM, compound concentration 1 uM, replicate 1
[10] = 48 h, 1 µM, compound concentration 1 uM, replicate 2
[11] = 48 h, 10 µM, compound concentration 10 uM, replicate 1
[12] = 48 h, 10 µM, compound concentration 10 uM, replicate 2

Compound: CN1C[C@H](C(=O)N[C@]2(C)O[C@@]3(O)[C@@H]4CCCN4C(=O)[C@H](Cc4ccccc4)N3C2=O)C[C@@H]2c3cccc4[nH]cc(c34)C[C@H]21.CS(=O)(=O)O [DIHYDROERGOTAMINE MESYLATE]
- Population Apoptotic (%) [1]: 38%
- Population Fragmented Nuclei (%) [1]: 6%
- Population Healthy Nuclei (%) [1]: 84%
- Population Hoechst High Intensity Objects (%) [1]: 5%
- Population Membrane Permeable-Phenotype (%) [1]: 0%
- Population Mitochondria Different-Phenotype (%) [1]: 41%
- Population Mitotic Cells (%) [1]: 61%
- Population Normal (%) [1]: 94%
- Population Pyknosed Nuclei (%) [1]: 8%
- Population Tubulin-Different-Phenotype (%) [1]: 26%
- Total Cell Count [1]: 418
- Population Apoptotic (%) [2]: 46%
- Population Fragmented Nuclei (%) [2]: 3%
- Population Healthy Nuclei (%) [2]: 81%
- Population Mitochondria Different-Phenotype (%) [2]: 65%
- Population Mitotic Cells (%) [2]: 53%
- Population Pyknosed Nuclei (%) [2]: 14%
- Population Tubulin-Different-Phenotype (%) [2]: 17%
- Total Cell Count [2]: 285
- Population Apoptotic (%) [3]: 31%
- Population Fragmented Nuclei (%) [3]: 7%
- Population Healthy Nuclei (%) [3]: 76%
- Population Hoechst High Intensity Objects (%) [3]: 9%
- Population Membrane Permeable-Phenotype (%) [3]: 0%
- Population Mitochondria Different-Phenotype (%) [3]: 48%
- Population Mitotic Cells (%) [3]: 68%
- Population Normal (%) [3]: 90%
- Population Pyknosed Nuclei (%) [3]: 15%
- Population Tubulin-Different-Phenotype (%) [3]: 29%
- Total Cell Count [3]: 403
- Population Apoptotic (%) [4]: 53%
- Population Fragmented Nuclei (%) [4]: 5%
- Population Healthy Nuclei (%) [4]: 80%
- Population Hoechst High Intensity Objects (%) [4]: 11%
- Population Mitochondria Different-Phenotype (%) [4]: 61%
- Population Mitotic Cells (%) [4]: 46%
- Population Normal (%) [4]: 88%
- Population Pyknosed Nuclei (%) [4]: 13%
- Population Tubulin-Different-Phenotype (%) [4]: 23%
- Total Cell Count [4]: 435
- Population Apoptotic (%) [5]: 28%
- Population Fragmented Nuclei (%) [5]: 9%
- Population Healthy Nuclei (%) [5]: 80%
- Population Hoechst High Intensity Objects (%) [5]: 4%
- Population Membrane Permeable-Phenotype (%) [5]: 0%
- Population Mitochondria Different-Phenotype (%) [5]: 28%
- Population Mitotic Cells (%) [5]: 71%
- Population Normal (%) [5]: 95%
- Population Pyknosed Nuclei (%) [5]: 9%
- Population Tubulin-Different-Phenotype (%) [5]: 20%
- Total Cell Count [5]: 621
- Population Apoptotic (%) [6]: 51%
- Population Fragmented Nuclei (%) [6]: 7%
- Population Healthy Nuclei (%) [6]: 84%
- Population Hoechst High Intensity Objects (%) [6]: 3%
- Population Mitochondria Different-Phenotype (%) [6]: 41%
- Population Mitotic Cells (%) [6]: 48%
- Population Normal (%) [6]: 96%
- Population Pyknosed Nuclei (%) [6]: 8%
- Population Tubulin-Different-Phenotype (%) [6]: 12%
- Total Cell Count [6]: 341
- Population Apoptotic (%) [7]: 27%
- Population Fragmented Nuclei (%) [7]: 10%
- Population Healthy Nuclei (%) [7]: 76%
- Population Hoechst High Intensity Objects (%) [7]: 5%
- Population Membrane Permeable-Phenotype (%) [7]: 0%
- Population Mitochondria Different-Phenotype (%) [7]: 33%
- Population Mitotic Cells (%) [7]: 72%
- Population Normal (%) [7]: 94%
- Population Pyknosed Nuclei (%) [7]: 13%
- Population Tubulin-Different-Phenotype (%) [7]: 26%
- Total Cell Count [7]: 480
- Population Apoptotic (%) [8]: 32%
- Population Fragmented Nuclei (%) [8]: 9%
- Population Healthy Nuclei (%) [8]: 84%
- Population Hoechst High Intensity Objects (%) [8]: 6%
- Population Mitochondria Different-Phenotype (%) [8]: 39%
- Population Mitotic Cells (%) [8]: 67%
- Population Normal (%) [8]: 93%
- Population Pyknosed Nuclei (%) [8]: 6%
- Population Tubulin-Different-Phenotype (%) [8]: 16%
- Total Cell Count [8]: 567
- Population Apoptotic (%) [9]: 29%
- Population Fragmented Nuclei (%) [9]: 14%
- Population Healthy Nuclei (%) [9]: 78%
- Population Hoechst High Intensity Objects (%) [9]: 2%
- Population Membrane Permeable-Phenotype (%) [9]: 1%
- Population Mitochondria Different-Phenotype (%) [9]: 17%
- Population Mitotic Cells (%) [9]: 70%
- Population Normal (%) [9]: 97%
- Population Pyknosed Nuclei (%) [9]: 6%
- Population Tubulin-Different-Phenotype (%) [9]: 11%
- Total Cell Count [9]: 1011
- Population Apoptotic (%) [10]: 28%
- Population Fragmented Nuclei (%) [10]: 12%
- Population Healthy Nuclei (%) [10]: 82%
- Population Membrane Permeable-Phenotype (%) [10]: 0%
- Population Mitochondria Different-Phenotype (%) [10]: 23%
- Population Mitotic Cells (%) [10]: 71%
- Population Pyknosed Nuclei (%) [10]: 5%
- Population Tubulin-Different-Phenotype (%) [10]: 9%
- Total Cell Count [10]: 524
- Population Apoptotic (%) [11]: 22%
- Population Fragmented Nuclei (%) [11]: 15%
- Population Healthy Nuclei (%) [11]: 76%
- Population Hoechst High Intensity Objects (%) [11]: 2%
- Population Membrane Permeable-Phenotype (%) [11]: 0%
- Population Mitochondria Different-Phenotype (%) [11]: 20%
- Population Mitotic Cells (%) [11]: 77%
- Population Normal (%) [11]: 97%
- Population Pyknosed Nuclei (%) [11]: 7%
- Population Tubulin-Different-Phenotype (%) [11]: 12%
- Total Cell Count [11]: 778
- Population Apoptotic (%) [12]: 31%
- Population Healthy Nuclei (%) [12]: 77%
- Population Hoechst High Intensity Objects (%) [12]: 1%
- Population Mitochondria Different-Phenotype (%) [12]: 21%
- Population Mitotic Cells (%) [12]: 68%
- Population Normal (%) [12]: 98%
- Population Pyknosed Nuclei (%) [12]: 6%
- Population Tubulin-Different-Phenotype (%) [12]: 11%
- Total Cell Count [12]: 793

From ChEMBL document CHEMBL5058577, “EUbOPEN Chemogenomics Library 2 (Multiplex)” (2022)
